Laboratory results reported in ChEMBL document CHEMBL1629654, “Breakthrough Aspergillus fumigatus and Candida albicans double infection during caspofungin treatment: laboratory characteristics and implication for susceptibility testing” (2009).
In brackets after ≈: the same amount, converted by molar mass. Activity calls are given as the source filed them. No cut-off for these calls is given here.

How the values were obtained:
Candida albicans [1] = assay: Antimicrobial activity against Candida albicans isolate C after 48 hrs by Etest; type: functional
Procedure, shortened: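 Etest on RPMI 1640 agar with 2% glucose, run per the manufacturer's instructions. Index and control clinical blood isolates were tested in parallel.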

Candida albicans [2] = assay: Antimicrobial activity against Candida albicans isolate R after 48 hrs by Etest; type: functional
Procedure, shortened: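 Etest on RPMI 1640 agar with 2% glucose, performed according to the manufacturer's recommendations.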

Candida albicans [3] = assay: Antimicrobial activity against Candida albicans isolate R after 48 hrs by microdilution method; type: functional
Procedure, shortened: (§1)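 Broth microdilution in microtiter plates, read spectrophotometrically at 490 nm. MIC taken as the lowest drug dilution giving 50% growth inhibition. C. krusei […] run as control in each run. Read at 24 h and 48 h; trailing growth noted at 48 h.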

Candida albicans [4] = assay: Antimicrobial activity against Candida albicans isolate C after 48 hrs by microdilution method; type: functional; procedure, shortened: as §1
Candida albicans [5] = assay: Antimicrobial activity against Candida albicans isolate R infected in NMRI mouse assessed as decrease in kidney bacterial burden at 50 mg/kg, ip measured on day 4; type: functional, organism-based; design: dose 50 mg/kg
Procedure, shortened: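 NMRI mice (26–30 g), seven per group, were inoculated iv on day 0 with C. albicans (1 × 10^5 CFU). They received ip treatment on days 1–3 with anidulafungin 12 mg/kg or fluconazole 50 mg/kg; controls received saline. On day 4, kidneys were homogenised in saline and CFU counted by spot plating of 10-fold dilutions. Results are log10 CFU/ml; detection limit 50 CFU/ml; Mann-Whitney test.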

Candida albicans [6] = assay: Antimicrobial activity against Candida albicans isolate R after 24 hrs by microdilution method; type: functional; procedure, shortened: as §1
Candida albicans [7] = assay: Antimicrobial activity against Candida albicans isolate C after 48 hrs by EUCAST microdilution method; type: functional
Procedure, shortened: (§2)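 EUCAST broth microdilution, plates read spectrophotometrically at 490 nm. MIC is the lowest dilution giving 50% growth inhibition. C. krusei […] control included in each run.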

Candida albicans [8] = assay: Antimicrobial activity against Candida albicans isolate R after 48 hrs by EUCAST microdilution method; type: functional; procedure, shortened: as §2
Candida albicans [9] = assay: Antimicrobial activity against Candida albicans isolate C after 24 hrs by microdilution method; type: functional; procedure, shortened: as §1
Candida albicans [10] = assay: Antimicrobial activity against Candida albicans isolate S infected in NMRI mouse assessed as decrease in kidney bacterial burden at 50 mg/kg, ip measured on day 4; type: functional, organism-based; design: dose 50 mg/kg

SMILES | MIC (Candida albicans [1]) [µg/mL] | MIC (Candida albicans [2]) [µg/mL] | MIC (Candida albicans [3]) [µg/mL] | MIC (Candida albicans [4]) [µg/mL] | Activity (Candida albicans [5]) | MIC (Candida albicans [6]) [µg/mL] | MIC (Candida albicans [7]) [µg/mL] | MIC (Candida albicans [8]) [µg/mL] | MIC (Candida albicans [9]) [µg/mL] | Activity (Candida albicans [10])
C[C@@H]1[C@H](O)[C@@H](C)/C=C/C=C/C=C/C=C/C=C/C=C/C=C/[C@H](O[C@@H]2O[C@H](C)[C@@H](O)[C@H](N)[C@@H]2O)C[C@@H]2O[C@](O)(C[C@@H](O)C[C@@H](O)[C@H](O)CC[C@@H](O)C[C@@H](O)CC(=O)O[C@H]1C)C[C@H](O)[C@H]2C(=O)O [AMPHOTERICIN B] | 0.125 (≈ 0.135 µM) | 0.25 (≈ 0.271 µM) |  |  |  |  |  |  |  | 
OC(Cn1cncn1)(Cn1cncn1)c1ccc(F)cc1F [FLUCONAZOLE] |  |  | ≤ 0.125 | ≤ 0.25 | Active | ≤ 0.125 | 0.125 (≈ 0.408 µM) | ≤ 0.125 | 0.25 (≈ 0.816 µM) | Active
CCC(C)n1ncn(-c2ccc(N3CCN(c4ccc(OCC5COC(Cn6cncn6)(c6ccc(Cl)cc6Cl)O5)cc4)CC3)cc2)c1=O (stereo unspecified) [ITRACONAZOLE] |  |  | ≤ 0.03 | ≤ 0.03 |  | ≤ 0.03 | ≤ 0.03 | ≤ 0.03 | ≤ 0.03 | 
